This note sets out measurements from PubChem BioAssay.

The source made the active and inactive calls.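 The calls were made as follows: active = duplicate-averaged activation above buffer control mean plus 5 SD of those controls; inactive = the rest.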

The test can be described thus: nonspecific flux increase, KCNQ1-free cells – parental CHO cells, counter-screen for KCNQ1 potentiator project (AID 493006).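 As to activation: fluorescence ratio of max minus min over baseline after K+ and Tl+ depolarization.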 Conditions: parental CHO-K1 cells, FluxOR thallium flux, at 10 µM; hits give high values. Summed up:
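Assay system: parental CHO-K1 cells lacking KCNQ1, loaded with FluxOR thallium dye; timing: dye 90 min RT, compound 20 min RT; signal: kinetic thallium-flux fluorescence; repeats: duplicate wells per compound, percent values averaged; benchmarks: buffer and R-L3 controls; reagent: Potassium/thallium depolarization pulse; read-out: fluorescence change ratio scaled 0% buffer, 100% R-L3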
In the case of `Cc1ccc(OCC(=O)NNC(=S)NC(=O)c2cccs2)c(C)c1`, the activation is 195% (active).

As to `Cc1sc(N/N=C/c2ccco2)nc1-c1ccccc1`, the outcome was inactive.

For the compound `CS(=O)(=O)N1CCN(c2ccccc2NC(=O)CSc2nnc(-c3ccco3)o2)CC1`, the outcome was inactive.

As to `CCOC(=O)Cn1c(=S)[nH]c2c(oc3ccc(Cl)cc32)c1=O`, the activation was 226% (active).

`COCCn1c(=S)[nH]c2sc3c(c2c1=O)CCC(C)C3` (stereo not drawn): the activation is 541% (active).

In the case of `O=c1c2cc(Cl)ccc2nc(-c2ccccc2)n1O`, the activation was 298% (active).

As for `COc1cc(OC)cc(C(=O)Nc2nnc(SCC(=O)NCc3ccco3)s2)c1`, the activation is 150% (active).

As for `COc1ccccc1C(=O)NNC(=O)C(=O)NC1CCCCC1`, the activation is 262% (active).

In the case of `Cc1ccc(C(=O)Nc2nc(-c3ccccc3)c(-c3ccccc3)o2)cc1`, the activation is 201% (active).

As to `CC(C)c1nc2sc3c(=S)nc[nH]c3c2c2c1CCC2`, the activation is 247% (active).

Regarding `S=c1nc(-c2ccccc2)[nH]n1-c1ccccc1`, the activation was 504% (active).

With `CCOc1ccc(-c2c(=O)n(O)c3ccccc3[n+]2[O-])cc1`, the activation is 224% (active).

With `Cc1sc(NC(=O)c2ccccc2)c(C(c2ccc(Cl)cc2)N2CCN(CCO)CC2)c1C` (stereo not drawn), the result was inactive.

In the case of `CCOC(=O)c1sc2ncnc(NCc3ccco3)c2c1C`, the activation was 332% (active).

For the compound `CC(C)n1cc(NC(=O)c2cc(-c3ccccc3)on2)cn1`, the activation was 182% (active).

For the compound `Cc1ccc(SCc2[nH]nc3c2C(c2ccco2)C(C#N)=C(N)O3)cc1` (stereo not drawn), the result was inactive.

Consider `CCOC(=O)Cn1c2ccccc2c2nc3ccccc3nc21`, for which the result was inactive.

In the case of `OC(C#CCCN1CCCCC1)(c1ccccc1)c1ccccc1`, the outcome was inactive.
